pIC50: −log10 of the molar value. Active and inactive are the calls of the source. The rule behind the calls is not given here.
Experiments:
[1] = molecular target: Cell division cycle 7-related protein kinase (Homo sapiens) (UniProt O00311); assay: Inhibition of CDC7 (unknown origin)
[2] = Antiproliferative activity against human HL60 cells after 72 hrs by MTT assay; assay type: functional, cell-based; details: HL-60, 72 h
Outline: (§1)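 Cells grown in RPMI-1640 with heat-inactivated 10% FBS, penicillin 100 units/mL and streptomycin 100 μg/mL, at 37 °C under 20% O2, 5% CO2. Compounds dissolved in DMSO at 10.0 mg/mL (stock), then diluted. Cells were plated for 24 h, exposed to a range of concentrations for 72 h, and viability was read by MTT. IC50 is 50% absorbance inhibition versus control cells; means of three experiments.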

KB = assay: Antiproliferative activity against human KB cells after 72 hrs by MTT assay; assay type: functional, cell-based
Outline: as §1

[3] = Antiproliferative activity against human SMMC7721 cells after 72 hrs by MTT assay; assay type: functional, cell-based; details: SMMC-7721, 72 h
Outline: as §1

[4] = Antiproliferative activity against human HCT116 cells after 72 hrs by MTT assay; assay type: functional, cell-based; details: HCT-116, 72 h
Outline: as §1

A549 = assay: Antiproliferative activity against human A549 cells after 72 hrs by MTT assay; assay type: functional, cell-based; details: A549, 72 h
HCT-116 [5] = assay: Ratio of taxol IC50 to compound IC50 for human HCT116 cells; assay type: functional
[6] = Cell cycle arrest in human HCT116 cells assessed as accumulation at G2/M phase after 24 hrs by FACS analysis; assay type: functional, cell-based; details: HCT-116
[7] = Cell cycle arrest in human HCT116 cells assessed as accumulation at G2/M phase at 200 nM after 24 hrs by FACS analysis; assay type: functional, cell-based; details: HCT-116
HCT-116 [8] = assay: Induction of apoptosis in human HCT116 cells at 200 nM after 24 hrs by FACS analysis relative to control; assay type: functional
[9] = molecular target: T1, Serine/threonine-protein kinase Chk1 (Homo sapiens) (UniProt O14757); assay: Inhibition of CHK1 (unknown origin) at 1 ug/ml relative to control
T1 sequence (whole entry): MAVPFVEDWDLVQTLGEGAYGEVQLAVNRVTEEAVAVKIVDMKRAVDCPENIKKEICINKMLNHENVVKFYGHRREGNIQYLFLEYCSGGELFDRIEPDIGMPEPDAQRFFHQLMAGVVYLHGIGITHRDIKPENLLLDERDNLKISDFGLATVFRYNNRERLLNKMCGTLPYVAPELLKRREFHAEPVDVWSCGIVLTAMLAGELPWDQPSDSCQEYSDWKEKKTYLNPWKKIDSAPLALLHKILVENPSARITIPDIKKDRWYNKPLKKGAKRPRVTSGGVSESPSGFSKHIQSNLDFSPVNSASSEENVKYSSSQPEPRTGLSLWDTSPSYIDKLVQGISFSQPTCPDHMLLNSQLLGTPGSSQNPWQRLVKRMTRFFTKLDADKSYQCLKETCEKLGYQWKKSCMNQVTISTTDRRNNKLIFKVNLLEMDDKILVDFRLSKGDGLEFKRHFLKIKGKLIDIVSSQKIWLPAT
Outline: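 Fixed-concentration screen at 1 µg/mL using the luminescent ADP-Glo assay.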

[10] = molecular target: Cyclin-dependent kinase 2 (Homo sapiens) (UniProt P24941); assay: Inhibition of CDK2 (unknown origin) at 1 ug/ml relative to control
[11] = molecular target: Dual specificity mitogen-activated protein kinase kinase 1 (Homo sapiens) (UniProt Q02750); assay: Inhibition of MEK1 (unknown origin) at 1 ug/ml relative to control
[12] = molecular target: Glycogen synthase kinase-3 beta (Homo sapiens) (UniProt P49841); assay: Inhibition of GSK3beta (unknown origin) at 1 ug/ml relative to control
[13] = molecular target: Serine/threonine-protein kinase B-raf (Homo sapiens) (UniProt P15056); assay: Inhibition of BRAF (unknown origin) at 1 ug/ml relative to control
[14] = molecular target: T2, Inhibitor of nuclear factor kappa-B kinase subunit beta (Homo sapiens) (UniProt O14920); assay: Inhibition of IKKbeta (unknown origin) at 1 ug/ml relative to control
T2 sequence (whole entry): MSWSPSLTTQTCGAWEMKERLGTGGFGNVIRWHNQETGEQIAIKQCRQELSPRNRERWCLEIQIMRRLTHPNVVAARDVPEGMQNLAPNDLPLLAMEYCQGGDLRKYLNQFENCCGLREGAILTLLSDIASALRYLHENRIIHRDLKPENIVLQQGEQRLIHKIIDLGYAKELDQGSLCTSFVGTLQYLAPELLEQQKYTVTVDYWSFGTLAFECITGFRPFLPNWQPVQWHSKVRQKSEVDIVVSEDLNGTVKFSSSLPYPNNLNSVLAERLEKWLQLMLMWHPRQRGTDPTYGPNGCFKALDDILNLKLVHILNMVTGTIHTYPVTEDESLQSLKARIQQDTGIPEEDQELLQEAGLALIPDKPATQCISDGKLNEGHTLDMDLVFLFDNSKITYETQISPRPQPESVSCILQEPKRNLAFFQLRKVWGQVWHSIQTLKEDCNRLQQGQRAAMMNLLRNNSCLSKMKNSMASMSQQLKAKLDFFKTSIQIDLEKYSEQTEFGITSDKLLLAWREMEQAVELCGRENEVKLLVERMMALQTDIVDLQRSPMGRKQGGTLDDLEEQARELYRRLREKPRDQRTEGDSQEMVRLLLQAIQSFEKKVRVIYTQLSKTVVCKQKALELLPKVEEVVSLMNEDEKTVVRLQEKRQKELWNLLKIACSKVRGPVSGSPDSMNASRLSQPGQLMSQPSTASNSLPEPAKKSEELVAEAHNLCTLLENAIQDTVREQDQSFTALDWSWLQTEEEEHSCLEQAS

[15] = molecular target: Protein kinase C (PKC) (Homo sapiens) (UniProt O94806+P41743+P17252+P05129+Q05655+P05771+Q05513+Q02156+P24723+Q15139+Q04759); assay: Inhibition of PKC (unknown origin) at 1 ug/ml relative to control
Outline: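 Fixed-concentration screen at 1 µg/mL with a Z'-LYTE kinase assay kit.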

[16] = Apparent permeability across apical to basolateral side in MDCK cells by HPLC; assay type: ADME, cell-based, Canis lupus familiaris; details: dog
Aurora kinase A = molecular target: T3, Aurora kinase A (Homo sapiens, UniProt O14965); assay: Inhibition of human full length Aurora A by Z'-LYTE assay
T3 sequence (O14965 whole entry): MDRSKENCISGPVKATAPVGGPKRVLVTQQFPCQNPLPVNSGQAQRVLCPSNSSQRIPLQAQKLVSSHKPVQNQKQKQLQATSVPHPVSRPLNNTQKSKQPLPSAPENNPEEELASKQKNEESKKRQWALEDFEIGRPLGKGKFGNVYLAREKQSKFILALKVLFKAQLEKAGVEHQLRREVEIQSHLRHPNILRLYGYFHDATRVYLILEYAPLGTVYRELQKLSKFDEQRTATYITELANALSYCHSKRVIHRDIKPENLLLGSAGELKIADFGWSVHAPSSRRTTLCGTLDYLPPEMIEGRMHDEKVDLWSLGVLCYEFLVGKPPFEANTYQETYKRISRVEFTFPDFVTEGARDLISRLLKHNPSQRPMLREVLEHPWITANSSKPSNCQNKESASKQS

[17] = molecular target: T4, Aurora kinase A (Homo sapiens) (UniProt O14965); assay: Inhibition of human full length Aurora A at 1 ug/ml by Z'-LYTE assay
T4 sequence (whole entry): T3 sequence (O14965 whole entry)

Cell division cycle 7-related protein kinase (Homo sapiens), sequence (O00311 whole entry, looked up): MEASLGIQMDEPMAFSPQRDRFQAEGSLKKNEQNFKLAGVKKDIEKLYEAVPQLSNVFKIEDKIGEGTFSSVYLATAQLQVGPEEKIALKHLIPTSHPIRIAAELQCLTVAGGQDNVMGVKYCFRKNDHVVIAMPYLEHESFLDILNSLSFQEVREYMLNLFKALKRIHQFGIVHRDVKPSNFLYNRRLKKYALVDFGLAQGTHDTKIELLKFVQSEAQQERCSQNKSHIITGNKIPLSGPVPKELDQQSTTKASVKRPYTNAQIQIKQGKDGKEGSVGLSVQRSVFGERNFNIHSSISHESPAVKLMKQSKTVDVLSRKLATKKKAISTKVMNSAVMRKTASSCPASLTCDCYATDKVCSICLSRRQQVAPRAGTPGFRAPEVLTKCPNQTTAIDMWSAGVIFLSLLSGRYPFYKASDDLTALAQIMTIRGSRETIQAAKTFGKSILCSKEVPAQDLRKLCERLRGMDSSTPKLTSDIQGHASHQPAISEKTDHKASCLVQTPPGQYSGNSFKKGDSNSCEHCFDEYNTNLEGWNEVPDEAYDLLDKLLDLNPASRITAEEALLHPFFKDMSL
Glycogen synthase kinase-3 beta (Homo sapiens), sequence (P49841 whole entry, looked up): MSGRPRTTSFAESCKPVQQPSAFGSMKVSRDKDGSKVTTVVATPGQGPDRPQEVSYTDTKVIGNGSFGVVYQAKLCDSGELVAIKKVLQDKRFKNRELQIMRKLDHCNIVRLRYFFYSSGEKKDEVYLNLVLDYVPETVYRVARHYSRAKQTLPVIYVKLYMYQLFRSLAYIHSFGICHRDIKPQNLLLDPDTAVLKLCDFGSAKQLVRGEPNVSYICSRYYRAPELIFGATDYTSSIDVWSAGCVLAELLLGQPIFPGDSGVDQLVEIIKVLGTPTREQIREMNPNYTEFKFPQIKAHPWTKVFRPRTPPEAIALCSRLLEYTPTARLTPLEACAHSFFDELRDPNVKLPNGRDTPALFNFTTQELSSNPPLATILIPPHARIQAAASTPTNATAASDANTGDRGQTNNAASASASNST
Serine/threonine-protein kinase B-raf (Homo sapiens), sequence (P15056 whole entry): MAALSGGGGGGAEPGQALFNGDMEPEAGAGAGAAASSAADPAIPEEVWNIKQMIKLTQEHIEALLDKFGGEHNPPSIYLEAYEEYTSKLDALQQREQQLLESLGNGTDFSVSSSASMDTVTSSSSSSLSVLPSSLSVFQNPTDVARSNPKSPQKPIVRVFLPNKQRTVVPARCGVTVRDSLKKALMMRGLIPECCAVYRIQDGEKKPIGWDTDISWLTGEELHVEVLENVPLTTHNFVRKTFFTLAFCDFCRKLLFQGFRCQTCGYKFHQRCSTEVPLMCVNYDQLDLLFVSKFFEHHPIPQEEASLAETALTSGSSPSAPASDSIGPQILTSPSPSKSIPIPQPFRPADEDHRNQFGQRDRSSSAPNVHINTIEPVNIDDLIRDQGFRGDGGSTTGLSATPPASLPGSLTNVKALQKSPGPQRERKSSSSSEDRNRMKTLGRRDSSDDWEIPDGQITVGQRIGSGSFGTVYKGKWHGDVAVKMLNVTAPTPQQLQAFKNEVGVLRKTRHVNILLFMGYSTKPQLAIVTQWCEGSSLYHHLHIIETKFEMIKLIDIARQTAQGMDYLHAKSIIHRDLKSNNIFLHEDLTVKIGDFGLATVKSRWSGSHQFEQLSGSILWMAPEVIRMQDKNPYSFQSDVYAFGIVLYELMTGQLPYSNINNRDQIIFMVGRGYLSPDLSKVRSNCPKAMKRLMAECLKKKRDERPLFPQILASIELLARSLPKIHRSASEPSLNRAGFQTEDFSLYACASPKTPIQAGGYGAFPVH
Dual specificity mitogen-activated protein kinase kinase 1 (Homo sapiens), sequence (Q02750 whole entry): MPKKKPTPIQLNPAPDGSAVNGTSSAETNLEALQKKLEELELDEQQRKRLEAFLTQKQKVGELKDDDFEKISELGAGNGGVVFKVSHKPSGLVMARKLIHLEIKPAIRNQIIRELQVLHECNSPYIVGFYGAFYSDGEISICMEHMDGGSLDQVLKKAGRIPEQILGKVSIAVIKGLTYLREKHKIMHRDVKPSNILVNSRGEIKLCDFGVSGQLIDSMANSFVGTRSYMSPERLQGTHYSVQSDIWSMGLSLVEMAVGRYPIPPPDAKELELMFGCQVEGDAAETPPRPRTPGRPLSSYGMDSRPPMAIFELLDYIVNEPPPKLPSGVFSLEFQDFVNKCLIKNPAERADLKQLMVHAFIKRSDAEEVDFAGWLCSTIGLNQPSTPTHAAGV

Row | pIC50 [1] | pIC50 (KB) | pIC50 (A549) | inhibition [9] [%] | inhibition [10] [%] | inhibition [11] [%] | inhibition [12] [%] | inhibition [13] [%] | inhibition [14] [%] | inhibition [15] [%] | Papp A→B [16] [×10⁻⁶ cm/s] | pIC50 (Aurora kinase A) | inhibition [17] [%] | Compound | pIC50 [2] | pIC50 [3] | pIC50 [4] | Ratio IC50 (HCT-116 [5]) | Activity [6] | Activity [7] | Activity (HCT-116 [8]) [%]
1 | 7.96 |  |  |  |  |  |  |  |  |  |  |  |  | N#Cc1ccc2c(-c3cc4cc(CN5CCOCC5)ccc4[nH]3)n[nH]c2c1 |  |  |  |  |  |  | 
2 |  | 7.49 | 5.84 | 20.5 | 13.8 | 6.64 | 19.3 | 16.4 | 0.55 | 0.62 | 6.07 | 6.28 | 75.4 | CN(C(=O)Nc1ccccc1)c1ccc2[nH]c(-c3n[nH]c4ccccc34)cc2n1 | 8.08 | 6.55 | 8.89 | 3 | Dose-dependent effect | Active | 25.4
